Laboratory results as given in ChEMBL document CHEMBL3259792 (Eur J Med Chem, 2014).

How the values were obtained:
[1] = system: Human immunodeficiency virus 1; assay: Antiviral activity against HIV1 harboring reverse transcriptase […] mutant infected in human MT4 cells assessed as inhibition of virus-induced cell death measured after 5 days of infection by MTT method; format: functional, organism-based; conditions: Human immunodeficiency virus 1, MT4, 120 h
Outline: (§1)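 MT-4 cells infected with the named NNRTI-resistant HIV-1 RT mutant strain, in the presence of a range of compound concentrations. Viable cells counted at day 5 post-infection by tetrazolium (MTT) colorimetry. […] Mean of 2–3 independent experiments, each in triplicate.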

[2] = biological target: Human immunodeficiency virus type 1 reverse transcriptase (Human immunodeficiency virus 1, UniProt Q72547, K103N); assay: Inhibition of HIV1 wild-type reverse transcriptase K103N mutant using [3H]dTTP by scintillation counting
[3] = biological target: Human immunodeficiency virus type 1 reverse transcriptase (Human immunodeficiency virus 1, UniProt Q72547, L100I); assay: Inhibition of HIV1 wild-type reverse transcriptase L100I mutant using [3H]dTTP by scintillation counting
Outline: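 RNA-dependent DNA polymerase activity of recombinant RT (2–4 nM) on poly(rA)/oligo(dT) 10:1 with [3H]dTTP (1 Ci/mmol). Incubation at 37 °C. Acid-insoluble radioactivity collected on GF/C filters after 5% cold TCA, counted by scintillation.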

[4] = system: Human immunodeficiency virus 1; assay: Antiviral activity against HIV1 harboring reverse transcriptase K103N mutant infected in human MT4 cells assessed as inhibition of virus-induced cell death measured after 5 days of infection by MTT method; format: functional, organism-based; conditions: Human immunodeficiency virus 1, MT4, 120 h; outline: as §1
[5] = system: Human immunodeficiency virus 1; assay: Ratio of EC50 for HIV1 harboring reverse transcriptase […] mutant to EC50 for wild type HIV1 NL4.3; format: functional
Outline: (§2)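 Fold change is the EC50 against the named mutant strain divided by the EC50 against wild-type HIV-1 NL4-3. […] Means of 2–3 independent experiments in triplicate.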

[6] = system: Human immunodeficiency virus 1; assay: Ratio of EC50 for HIV1 harboring reverse transcriptase K103N mutant to EC50 for wild type HIV1 NL4.3; format: functional; outline: as §2
[7] = biological target: T1, Human immunodeficiency virus type 1 reverse transcriptase (Human immunodeficiency virus 1, UniProt Q72547); assay: Inhibition of HIV1 wild-type reverse transcriptase Y181I/Y181C mutant using [3H]dTTP by scintillation counting
[8] = system: Human immunodeficiency virus 2; assay: Antiviral activity against HIV-2 ROD infected in human CEM cells assessed as protection of cells monitored by giant cell formation by microscopy; format: functional, organism-based; conditions: Human immunodeficiency virus 2, ISOLATE ROD, CCRF-CEM
Outline: (§3)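 Human CEM cultures (~3 × 10⁵ cells/mL) infected with ~100 CCID₅₀ per mL of HIV-1 IIIB or HIV-2 ROD, seeded with serial compound dilutions. Incubated 4 days at 37 °C; syncytium (giant cell) formation scored by microscopy. EC₅₀ = concentration protecting cells from viral cytopathicity by 50%. Means of two to three independent experiments, each in triplicate.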

[9] = system: Human immunodeficiency virus 1; assay: Antiviral activity against HIV1 harboring reverse transcriptase Y181C mutant infected in human MT4 cells assessed as inhibition of virus-induced cell death measured after 5 days of infection by MTT method; format: functional, organism-based; conditions: Human immunodeficiency virus 1, MT4, 120 h; outline: as §1
[10] = system: Human immunodeficiency virus 1; assay: Ratio of efavirenz EC50 to compound EC50 for HIV1 harboring reverse transcriptase L100I mutant infected in human MT4 cells; format: functional
[11] = Selectivity index, ratio of CC50 for human MT4 cells to EC50 for HIV1 NL4.3 infected in human MT4 cells; format: toxicity, cell-based; conditions: read-out: Ratio CC50/EC50
Outline: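 Ratio CC₅₀/EC₅₀. CC₅₀ is from mock-infected MT-4 cells and EC₅₀ from HIV-1 NL4-3-infected MT-4 cells, both read by MTT at day 5 post-infection.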

[12] = system: Human immunodeficiency virus 1; assay: Antiviral activity against HIV1 3B infected in human CEM cells assessed as protection of cells monitored by giant cell formation by microscopy; format: functional, organism-based; conditions: Human immunodeficiency virus 1, 3B, CCRF-CEM; outline: as §3
[13] = system: Human immunodeficiency virus 1; assay: Ratio of EC50 for HIV1 harboring reverse transcriptase K103N/Y181C double mutant to EC50 for wild type HIV1 NL4.3; format: functional; outline: as §2
[14] = system: Human immunodeficiency virus 1; assay: Antiviral activity against HIV1 harboring reverse transcriptase K103N/Y181C double mutant infected in human MT4 cells assessed as inhibition of virus-induced cell death measured after 5 days of infection by MTT method; format: functional, organism-based; conditions: Human immunodeficiency virus 1, MT4, 120 h; outline: as §1
[15] = biological target: T1, Human immunodeficiency virus type 1 reverse transcriptase; assay: Inhibition of HIV1 wild-type reverse transcriptase using [3H]dTTP by scintillation counting
[16] = Cytotoxicity against human MT4 cells assessed as cell viability by MTT assay; format: cell-based
Outline: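 Mock-infected MT-4 cells exposed to a range of compound concentrations. Viable cells measured by MTT colorimetry at day 5. CC₅₀ = concentration causing 50% death of non-infected cells. Means of two to three independent experiments, each in triplicate.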

[17] = system: Human immunodeficiency virus 1; assay: Ratio of EC50 for HIV1 harboring reverse transcriptase Y181C mutant to EC50 for wild type HIV1 NL4.3; format: functional; outline: as §2
[18] = system: Human immunodeficiency virus 1; assay: Antiviral activity against HIV1 NL4.3 infected in human MT4 cells assessed as inhibition of virus-induced cell death measured after 5 days of infection by MTT method; format: functional, organism-based; conditions: Human immunodeficiency virus 1, NL4.3, MT4, 120 h
Outline: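 Lymphoid MT-4 cells (NIH AIDS Reagent Program) infected with HIV-1 NL4-3 in the presence of varying compound concentrations. On day 5 post-infection, viable cells were counted by MTT tetrazolium colorimetry. EC₅₀ = concentration inhibiting virus-induced cell death by 50%. Means of two to three independent experiments, each in triplicate.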

[19] = biological target: Human immunodeficiency virus type 1 reverse transcriptase (Human immunodeficiency virus 1, UniProt Q72547, V106A); assay: Inhibition of HIV1 wild-type reverse transcriptase V106A mutant using [3H]dTTP by scintillation counting
[20] = system: Human immunodeficiency virus 1; assay: Ratio of EC50 for HIV1 harboring reverse transcriptase Y188L mutant to EC50 for wild type HIV1 NL4.3; format: functional; outline: as §2
[21] = system: Human immunodeficiency virus 1; assay: Antiviral activity against HIV1 harboring reverse transcriptase Y188L mutant infected in human MT4 cells assessed as inhibition of virus-induced cell death measured after 5 days of infection by MTT method; format: functional, organism-based; conditions: Human immunodeficiency virus 1, MT4, 120 h; outline: as §1

Structure (SMILES)	EC50 [1] [nM]	IC50 [2] [nM]	IC50 [3] [nM]	EC50 [4] [nM]	Ratio EC50 [5]	Ratio EC50 [6]	IC50 [7] [nM]	EC50 [8] [nM]	EC50 [9] [nM]	selectivity ratio [11]	EC50 [12] [nM]	Ratio EC50 [13]	EC50 [14] [nM]	IC50 [15] [nM]	CC50 [16] [nM]	Ratio EC50 [17]	EC50 [18] [nM]	IC50 [19] [nM]	further results
Cc1cc(C)cc(S(=O)(=O)c2c(C(=O)NCc3ccc(F)cc3)[nH]c3ccc(Cl)cc23)c1	5.9	24	30	16	5.4	14.5	> 20000	> 10000	160	> 48300	5.3	45750	50300	26	> 53100	145	1.1	–	Ratio EC50 [10]: 10
Cc1cc(C)cc(S(=O)(=O)c2c(C(=O)NCCc3cccc(Cl)c3)[nH]c3ccc(Cl)cc23)c1	31	5940	10	180	7.8	45	> 20000	> 10000	870	7270	11	7274	29100	83	29100	218	4	–	–
Cc1cc(C)cc(S(=O)(=O)c2c(C(=O)N[C@@H](C)c3ccccc3)[nH]c3ccc(Cl)cc23)c1	–	9400	80	128	–	20	> 20000	–	3470	–	–	>5778	> 36400	50	–	550	6.3	28	Ratio EC50 [20]: >5778; EC50 [21]: > 36400 nM
Cc1cc(C)cc(S(=O)(=O)c2c(C(=O)NC(C)c3ccccc3)[nH]c3ccc(Cl)cc23)c1 (racemic)	26	540	70	33	43	55	8230	> 10000	720	> 206000	16	5445	3270	40	> 53500	1200	0.6	50	–
Cc1cccc(CCNC(=O)c2[nH]c3ccc(Cl)cc3c2S(=O)(=O)c2cc(C)cc(C)c2)c1	31	> 20000	1300	260	5	42	> 20000	> 25000	1200	> 8380	7.3	>8383	> 51900	190	> 52000	194	6.2	–	–
Cc1cc(C)cc(S(=O)(=O)c2c(C(=O)N[C@H](C)c3ccccc3)[nH]c3ccc(Cl)cc23)c1	–	90	50	4.3	–	2	2530	–	86	–	–	795	1670	39	–	41	2.1	65	Ratio EC50 [20]: 92; EC50 [21]: 193 nM
Cc1cc(C)cc(CNC(=O)c2[nH]c3ccc(Cl)cc3c2S(=O)(=O)c2cc(C)cc(C)c2)c1	65	> 20000	5900	180	15	43	> 20000	> 2000	> 2000	> 12400	28	>12332	> 51800	7000	> 52000	>476	4.2	–	–
Cc1cc(C)cc(S(=O)(=O)c2c(C(=O)NCCc3ccc(Cl)cc3)[nH]c3ccc(Cl)cc23)c1	190	60	960	≥ 2000	3.5	>=37	> 20000	> 10000	1700	602	68	602	32400	89	32400	36	53.8	–	–
Cc1cc(C)cc(S(=O)(=O)c2c(C(=O)NCCc3ccccc3Cl)[nH]c3ccc(Cl)cc23)c1	24	3140	270	37	6	9.3	> 20000	> 10000	250	11200	9.4	11243	45000	131	45000	63	4	–	–
